Source: paper PMC2987701 (Bioorganic & medicinal chemistry letters, 2010)
“Also recorded” adds a separate entry of the source.

Tests used:
[1] = molecular target: T1, GST-Bfl-1 (Homo sapiens, UniProt Q16548); experiment: High-throughput fluorescence polarization; format: binding; conditions: result in words
T1 sequence (Q16548 1-175): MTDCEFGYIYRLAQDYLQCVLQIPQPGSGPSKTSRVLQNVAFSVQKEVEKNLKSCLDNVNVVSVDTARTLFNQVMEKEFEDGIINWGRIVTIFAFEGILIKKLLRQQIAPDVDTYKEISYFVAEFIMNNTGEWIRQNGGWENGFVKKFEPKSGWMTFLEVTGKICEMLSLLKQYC

[2] = system: H69AR small cell lung tumor cell; experiment: Cell-based viability study, tumor cell growth; parameters: species or system human; conditions: concentration of 10 μM; note [21]
[3] = molecular target: T1, GST-Bfl-1; experiment: LanthaScreen TR-FRET assay, FITC-Bid BH3 peptide / GST-tagged protein; format: binding; conditions: result in words
Outline: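 Test compound at 10 concentrations (2-fold serial dilution, 10% DMSO), in duplicate wells. Preincubated 1 h at 4 °C with GST-Bfl-1 (7.4 nM working solution, Bis-Tris pH 7.0 buffer). Then FITC-Bid (5.6 nM) plus Tb-antibody (2.5 nM) working solution added, 4 h at room temperature in the dark. Read in time-resolved mode: excitation 340 nm, 0.1 ms delay, 1 ms integration, 5 reads averaged. Signal is the 520/490 nm ratio. Controls were buffer without protein and DMSO.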

[4] = system: mammalian cell line; experiment: Cell viability in a mammalian cell line; format: cell-based; conditions: note [21]

CN1CCN(C2=C(Cl)C(=O)N(c3ccc(Cl)c(Cl)c3)C2=O)CC1 [Compound 1]
Potency of Bfl-1 inhibition in words (FP / assay not specified) [1]: submicromolar potency | Inhibition of human H69AR small cell lung tumor cell growth [2]: inhibition of human H69AR small cell lung tumor cell growth was observed | Potency of Bfl-1 inhibition in words (TR-FRET) [3]: submicromolar potency

O=C1C(Cl)=C(N2CCCCC2)C(=O)N1c1ccc(Cl)c(Cl)c1 [Compound 19]
Effect on cell viability ([4]; 15 μg/mL): decreased cell viability

CN(C)C1=C(Cl)C(=O)N(c2ccc(Cl)c(Cl)c2)C1=O [Compound 21]
Potency of Bfl-1 inhibition in words (FP / assay not specified) [1]: equipotent to original hit 1; also recorded: Submicromolar | Effect on cell viability in a mammalian cell line ([4]; concentration not given): not inhibitory to cell viability

O=C1C(Cl)=C(N2CCOCC2)C(=O)N1c1ccc(Cl)c(Cl)c1 [Compound 22]
Potency of Bfl-1 inhibition in words (FP / assay not specified) [1]: equipotent to original hit 1; also recorded: Submicromolar

C[C@@H]1CN(C2=C(Cl)C(=O)N(c3ccc(Cl)c(Cl)c3)C2=O)CCN1 [Compound 24]
Potency of Bfl-1 inhibition in words (FP / assay not specified) [1]: equipotent to original hit 1; also recorded: Submicromolar

O=C1C(Cl)=C(N2CCN(CCO)CC2)C(=O)N1c1ccc(Cl)c(Cl)c1 [Compound 28]
Potency of Bfl-1 inhibition in words (FP / assay not specified) [1]: Submicromolar

O=C1C(Cl)=C(N2CCN(CCOCCO)CC2)C(=O)N1c1ccc(Cl)c(Cl)c1 [Compound 29]
Potency of Bfl-1 inhibition in words (FP / assay not specified) [1]: Submicromolar

O=C1C(Cl)=C(N2CCN(C/C=C/c3ccccc3)CC2)C(=O)N1c1ccc(Cl)c(Cl)c1 [Compound 38]
Potency of Bfl-1 inhibition in words (FP / assay not specified) [1]: Submicromolar
